Screening results from PubChem BioAssay.
SUMO1-SIM PPI: modulators of human SUMO1-mediated protein-protein interactions | P63165 | SUMO1 binding to a labelled peptide, TR-FRET, 1 h | inhibition, % at 20 µM | hit rate 0.33% among 360,000 | AID 602429; in the data active means inhibition above about 37%
Target sequence (P63165 whole entry, looked up): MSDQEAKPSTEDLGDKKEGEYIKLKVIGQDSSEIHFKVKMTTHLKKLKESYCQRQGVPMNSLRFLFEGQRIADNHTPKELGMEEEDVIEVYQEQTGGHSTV
STEP block: STEP (human) phosphatase inhibition | hit rate 0.25% among 360,000 | recombinant STEP, OMFP fluorogenic substrate, fluorescence | P54829 | inhibition, % at 20 µM;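 active means inhibition at 20 µM, scaled per plate between control wells, above about 37%, limit read from the data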;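 further: 0% = DMSO with enzyme and substrate and 100% = substrate only without enzyme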
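medium = Bis-Tris buffer pH 6.0, 2.5 mM DTT, 0.005% Tween 20 | test system = STEP (striatal-enriched tyrosine phosphatase) enzyme, cell-free | measure = normalized % inhibition | compound dosing = 20 µM, 1% DMSO | also added = 25 µM OMFP | schedule = reaction 20 min, ambient temperature | measured by = fluorescence read at 480 nm ex / 540 nm em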
LMPTP block: LMPTP (human) inhibition. AID 651560. recombinant LMPTP-A, OMFP fluorogenic substrate, fluorescence intensity. P24666. hit rate 0.22% among 360,000. inhibition, % at 20 µM;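 active means compounds that cut the enzyme signal by at least half of the control window in the single-dose screen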;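 further: plate controls were DMSO wells with enzyme plus substrate for no effect and substrate without enzyme for full effect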
Target sequence (P24666 whole entry, looked up): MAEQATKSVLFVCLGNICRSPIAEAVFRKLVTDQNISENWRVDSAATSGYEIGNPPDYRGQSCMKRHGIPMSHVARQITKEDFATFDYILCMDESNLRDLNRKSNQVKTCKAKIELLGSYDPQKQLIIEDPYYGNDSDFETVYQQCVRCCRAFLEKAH
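Assay system: LMPTP-A enzyme. Input: 0.625 nM LMPTP-A final. Probe or stimulus: 400 µM OMFP. Compound dosing: single 20 µM dose. Schedule: 50 min dark incubation at room temperature. Detection: fluorescence intensity of OMFP turnover product. Read-out: percent inhibition versus substrate-only and uninhibited controls. Benchmarks: no-enzyme low control, uninhibited high control.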
DNMT1 inh: blocks human DNA methyltransferase DNMT1 | P26358 | DNMT1 molecular beacon, Hinp1I cleavage, fluorescence | inhibition (reported as % activation of signal), % at 10 µM | hit rate 0.83% among 360,000 | AID 588458; in the data active means inhibition above about 50%
Scp-1 inhibitor: inhibitors of human Scp-1 phosphatase; Recombinant Scp1, phosphopeptide, malachite green phosphate absorbance; hit rate 0.88% among 340,000; inhibition, % at 20 µM; Q9GZU7;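 active means inhibition above about 50% at 20 µM, limit read from the data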;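 further: plate controls were DMSO wells with enzyme for no effect and wells lacking enzyme for full effect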
Target sequence (Q9GZU7 76-261 limits assumed): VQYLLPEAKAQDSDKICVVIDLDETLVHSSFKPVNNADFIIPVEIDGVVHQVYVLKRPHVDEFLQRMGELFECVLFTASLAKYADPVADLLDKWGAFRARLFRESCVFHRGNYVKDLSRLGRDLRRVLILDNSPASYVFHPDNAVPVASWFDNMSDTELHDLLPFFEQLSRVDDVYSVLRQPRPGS
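Assay system: SCP-1 catalytic fragment, aa 76-261 | Buffer or medium: Tris acetate buffer pH 5.5 with MgCl2 and Tween-20 | Compound: One concentration, 20 µM, with 1.0% DMSO | Also added: Phospho 17-mer peptide substrate | Signal: Absorbance at 630 nm | Incubation: 45 min enzyme reaction at room temperature | Measure: % inhibition of SCP-1 phosphate liberation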
Starred values were filed as active, the others as inactive; nt = no result given. Rows were chosen to be rich in hits. Some 1.7% of all compounds tested hit in one or more screens of this group.

SMILES | SUMO1-SIM PPI | STEP block | LMPTP block | DNMT1 inh | Scp-1 inhibitor
CCc1cccc(NC(=O)c2ccc(CNc3c(N4CCCC4)c(=O)c3=O)cc2)c1 | 49* | 3 | 2 | -3 | -4
CCOC(=O)c1sc(NC(=O)c2cc(-c3ccc(C)cc3)nc3ccccc23)c(C#N)c1C | 4 | 10 | 2 | -23 | -11
O=C(COC(=O)c1ccc(Cl)c(S(=O)(=O)N2CCOCC2)c1)Nc1ccc2[nH]c(=O)[nH]c2c1 | 84* | -2 | -1 | -2 | 3
COc1ccc(C(C)(O)c2nc(-c3cccc(C(C)C)c3)cs2)cc1 (centres undefined) | 3 | 0 | 4 | -5 | nt
O=C(c1cc(S(=O)(=O)N2CCOCC2)c(Cl)cc1Cl)N1CCN(S(=O)(=O)c2cccc(F)c2)CC1 | 0 | -1 | 1 | 0 | 5
O=C(NCCN1CCCC1=O)C1CCC(=O)N(CCc2cccc(F)c2)C1 (centres undefined) | 44* | 2 | 0 | 1 | -7
COCCN(C(=O)CSc1nnc(-c2ccccc2F)o1)c1c(N)n(Cc2ccccc2)c(=O)[nH]c1=O | 2 | 0 | 1 | 0 | nt
CCn1c(SCC(=O)Nc2ccc(C)cc2)nnc1-c1ccc(O)cc1 | 44* | -1 | -2 | 0 | 19
O=C(CSc1nnc(SCc2ccccc2Cl)s1)N/N=C/c1ccc(C(=O)O)cc1 | -5 | 1 | 2 | 0 | 6
COc1cccc(CNS(=O)(=O)c2ccc3c(c2)N(C(C)=O)CCO3)c1 | 3 | 42* | 9 | 24 | 24
COC(=O)CCC(=O)OC1(C)C(=O)C2=CN(Cc3ccc(OC)cc3)C(c3ccc(OC)cc3)=CC2=C(Br)C1=O (centres undefined) | -15 | 6 | 4 | -8 | -8
C[n+]1c(-c2ccccc2)cc2c(=Cc3ccc([N+](=O)[O-])cc3)c3ccccc3n21 | -24 | 1 | 13 | 52* | 22
CC[n+]1c(/C=C(\C)SC)sc2ccccc21 | -3 | 3 | 2 | 3 | 0
CC1(C(=O)NCc2ccccc2)CN(S(C)(=O)=O)CC(=O)N1CCc1ccccc1F (centres undefined) | -2 | nt | -1 | nt | nt
CC[C@@]1(O)C(=O)OCc2c1cc1n(c2=O)Cc2cc3c(CN(C)C)c(O)ccc3nc2-1 | -29 | -6 | 0 | 23 | -4
O=C(Nc1cccc2ccccc12)c1ccc2sc([C@@H]3O[C@H](CO)[C@H](O)[C@H](O)[C@H]3O)nc2c1 | -9 | -5 | 4 | 3 | nt
OCCCNc1c2ccccc2nc2ccccc12 | -31 | -1 | 26 | 67* | -4
CCCCCCCCCCCCCCCC[n+]1cccc2ccccc21 | 83* | 18 | 4 | -8 | 75*
c1cncc(-c2nc3ccccc3s2)c1 | 48* | 0 | 0 | 2 | -1
O=C(NC(=S)NCCC1=CCCCC1)c1ccccc1Br | 4 | -3 | 4 | -10 | 67*
Cc1ccc(-n2c(C)cc(/C=N/Nc3ccc([N+](=O)[O-])cn3)c2C)cc1 | -5 | 0 | 0 | 1 | 102*
CCOc1ccc(NC(=O)c2ccc(N3CC4CC(C3)c3cccc(=O)n3C4)c(N)c2)cc1 (centres undefined) | 6 | 7 | 1 | 1 | -5
O=C1C=CC2=C3c4cc(O)c(O)cc4CC3(O)COC2=C1O (centres undefined) | 58* | 11 | 67* | 91* | 42
COc1cc2c(oc(=O)c3cc(C)cc(OC)c32)c2c(C3OC(C)C(O)C(C)(O)C3O)ccc(O)c12 (centres undefined) | -8 | 1 | 2 | 63* | 10
CCOc1cc(CNc2ccc(O)cc2)ccc1OCc1ccc(Cl)cc1Cl | 52* | 16 | 22 | 80* | -2
SMILES | SUMO1-SIM PPI | STEP block | LMPTP block | DNMT1 inh | Scp-1 inhibitor
Cc1cc(/C=N/NC(N)=S)c(O)c(/C=N/NC(N)=S)c1 | -7 | -1 | 1 | 53* | 12
COc1ccc2oc(=Nc3ccc(C(=O)O)cc3)c(C(=O)NCc3ccco3)cc2c1 | 65* | -3 | 1 | 4 | -9
CCn1cc(S(=O)(=O)NC(C)c2cc(OC)ccc2OC)cn1 (centres undefined) | 0 | -2 | 0 | 2 | -4
CC(C)(CC(=O)O)CC(=O)Nc1cc(C(F)(F)F)cc(C(F)(F)F)c1 | 2 | -2 | -1 | -2 | -3
C[C@H](CO)N1C[C@H](C)[C@@H](CN(C)S(=O)(=O)c2ccccc2)Oc2ccc(NC(=O)NC3CCCCC3)cc2C1=O | 6 | 3 | -2 | 0 | 8
COC(=O)[C@@]12C[C@@H](CC(=O)NCC3CCCCC3)C(=O)N(Cc3ccccc3)C1=CCC(C)(C)C2 | 6 | nt | 2 | nt | nt
Cn1cc(CN2CCC(C(=O)N3CCCC3)CC2)c(-c2ccccc2F)n1 | 2 | -4 | -1 | -6 | -1
O=C(c1ccccc1)C(Nc1ccccn1)c1ccccc1 (centres undefined) | -4 | -2 | 0 | -1 | 4
COc1ccccc1NS(=O)(=O)c1cccc(NC(=O)c2cncc(Br)c2)c1 | 2 | -4 | -1 | 0 | 3
COc1cc(Br)c(C(=O)c2nccc3cc(OC)c(OC)cc23)cc1OC | 19 | 3 | 5 | 92* | -7
Cn1ccnc1C(=O)c1cc(SCC(=O)N2CCOCC2)nc2ccccc12 | -12 | 0 | 0 | 1 | -3
N#CCSc1nc2ccccc2c(=O)n1CCCC(=O)NCc1ccco1 | -2 | -4 | -1 | 7 | 0
Cc1ccc(-n2sc3ccccc3c2=O)cc1S(=O)(=O)N1CCCCC1 | 18 | 1 | -1 | 6 | 97*
CC(NC(=O)Cn1ncc(Cl)c(Cl)c1=O)C12CC3CC(CC(C3)C1)C2 (centres undefined) | 9 | -1 | 1 | 59* | 0
Cc1ccc(C(=O)Nc2cccc(-c3cnc4ccccc4n3)c2)cc1 | -3 | -1 | -1 | 9 | -9
CSc1nsc(/C=C/Nc2ccc(F)cc2F)c1C#N | -5 | 5 | 1 | -29 | -1
CC1(C)CC(N2CCCC2)=CC(=[N+]2CCCCC2)C1 | 2 | -2 | -1 | 0 | 1
Cc1cc(-c2ccc([N+](=O)[O-])cc2)nc2ccccc12 | -18 | 2 | 2 | 0 | -4
O=C(Cn1ncc(Cl)c(Cl)c1=O)Nc1ccc2c(c1)OCO2 | 1 | -1 | 10 | 47 | 0
O=C(NCCc1ccccn1)c1c(-c2ccsc2)sc2ccccc12 | -9 | 0 | -1 | 2 | 100*
Cc1ccc2nc(SCC(=O)Nc3ccc(F)cc3)nc(=O)n2c1 | -3 | -2 | -2 | -2 | -3
CC(C1SC(=S)NC1=O)C1SC(=S)NC1=O (centres undefined) | 20 | 2 | 68* | -6 | nt
Cc1ccc(C(OCC(O)CNCc2ccc(F)cc2)c2ccccc2)cc1 (centres undefined) | 10 | -2 | 1 | 1 | 11
O=C(Nc1cccc(Cl)c1)c1cc(N=Nc2ccc([N+](=O)[O-])cc2Cl)ccc1O | 100* | 32 | 12 | -22 | 71*
COc1ccc(N(C(C)=O)S(=O)(=O)c2cccs2)cc1 | -2 | 0 | -1 | -18 | 0
